Test results as given in ChEMBL document CHEMBL1133751, “Design, synthesis, and biological evaluation of tricyclic nucleosides (dimensional probes) as analogues of certain antiviral polyhalogenated benzimidazole ribonucleosides” (J Med Chem, 2000).

Tests used:
Human alphaherpesvirus 1 = experiment: Antiviral activity against HSV-1 (herpes simplex virus), determined by ELISA in quadruplicate wells using BSC-1 cells; format: functional, organism-based; settings: Human alphaherpesvirus 1, BSC-1
Outline: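 KOS strain HSV-1 at 100 PFU/well added with selected drug concentrations in quadruplicate to 96-well dishes seeded with 10 000 BSC-1 cells/well and incubated overnight. Virus detected by ELISA. IC50 from linear regression of percent inhibition vs log concentration. Average of 2–3 separate experiments.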

HFF [1] = experiment: Visual cytotoxicity against stationary human foreskin fibroblasts (HFF) cells at the time of HCMV plaque enumeration; format: functional, cell-based
Outline: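 Stationary HFF monolayers in the uninfected wells of the HCMV plaque assay inspected microscopically for cytotoxicity. Compounds in growth medium at 4–8 concentrations. IC50 from linear regression of percent inhibition against log concentration.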

HFF [2] = experiment: Antiviral activity against towne strain HCMV was determined by plaque reduction assay in duplicate wells using HFF cells; format: functional, cell-based; settings: Homo sapiens
Outline: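 HFF monolayers in 24-well dishes infected with about 100 PFU Towne HCMV (plaque-purified isolate P0) per cm2. Compounds in growth medium added to duplicate wells at 4–8 concentrations. Plaques scored. IC50 from linear regression of percent inhibition against log drug concentration.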

[3] = Compound was tested for the inhibition of KB cell growth in quadruplicate wells; format: functional, cell-based; settings: Homo sapiens
Outline: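 KB cells grown through two population doublings with compound in quadruplicate wells. Growth quantified by crystal violet staining and spectrophotometric reading of eluted dye. IC50 from linear regression of percent inhibition against log concentration.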

HFF [4] = experiment: Antiviral activity against towne strain HCMV was determined by yield reduction assay in duplicate wells using HFF cells; format: functional; settings: Homo sapiens
Outline: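 HFF cells plated in 96-well dishes and incubated overnight. Inoculated with Towne HCMV at MOI 0.5–1 PFU/cell, then drug added, in duplicate wells. Progeny virus yield measured. IC90 from the linear portion of log–log regression of yield versus drug concentration.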

## CC(C)Nc1nc2cc3cc(Cl)c(Cl)cc3nc2n1C1O[C@H](CO)[C@@H](O)[C@H]1O (stereo partly specified)
Human alphaherpesvirus 1
  IC50: > 100 µM
HFF [1]
  IC50: 32 µM
HFF [2]
  IC50: 32 µM
[3]
  IC50: 90 µM

## OC[C@H]1OC(n2cnc3nc4cc(Cl)c(Cl)cc4cc32)[C@H](O)[C@@H]1O (stereo partly specified)
Human alphaherpesvirus 1
  IC50: > 100 µM
HFF [1]
  IC50: > 100 µM
HFF [4]
  IC90: 85 µM
HFF [2]
  IC50: > 100 µM
[3]
  IC50: 85 µM

## CC(C)Nc1nc2nc3cc(Cl)c(Cl)cc3cc2n1C1O[C@H](CO)[C@@H](O)[C@H]1O (stereo partly specified)
Human alphaherpesvirus 1
  IC50: > 100 µM
HFF [1]
  IC50: 100 µM
HFF [2]
  IC50: 32 µM
[3]
  IC50: 90 µM

## CC(C)Nc1nc2cc3cc(Cl)c(Cl)cc3cc2n1C1O[C@H](CO)[C@@H](O)[C@H]1O (stereo partly specified)
Human alphaherpesvirus 1
  IC50: 80 µM
HFF [1]
  IC50: 32 µM
HFF [2]
  IC50: 32 µM
[3]
  IC50: 146 µM

## OC[C@H]1OC(n2c(SCc3ccccc3)nc3cc4cc(Cl)c(Cl)cc4nc32)[C@H](O)[C@@H]1O (stereo partly specified)
Human alphaherpesvirus 1
  IC50: > 100 µM
HFF [1]
  IC50: > 10 µM
HFF [2]
  IC50: > 10 µM
[3]
  IC50: > 100 µM

## CC(C)Nc1nc2nc3cc(Cl)c(Cl)cc3nc2n1C1O[C@H](CO)[C@@H](O)[C@H]1O (stereo partly specified)
Human alphaherpesvirus 1
  IC50: 100 µM
HFF [1]
  IC50: 100 µM
HFF [2]
  IC50: 32 µM
[3]
  IC50: 70 µM

## OC[C@H]1OC(n2c(SCc3ccccc3)nc3cc4cc(Cl)c(Cl)cc4cc32)[C@H](O)[C@@H]1O (stereo partly specified)
Human alphaherpesvirus 1
  IC50: > 100 µM
HFF [1]
  IC50: > 100 µM
HFF [2]
  IC50: > 100 µM
[3]
  IC50: > 100 µM

## OC[C@H]1O[C@@H](n2c(Cl)nc3cc(Cl)c(Cl)cc32)[C@H](O)[C@@H]1O
HFF [4]
  IC90: 1.4 µM
HFF [2]
  IC50: 2.9 µM
[3]
  IC50: 210 µM

## OC[C@H]1OC(n2c(SCc3ccccc3)nc3nc4cc(Cl)c(Cl)cc4nc32)[C@H](O)[C@@H]1O (stereo partly specified)
Human alphaherpesvirus 1
  IC50: 30 µM
HFF [1]
  IC50: 20 µM
HFF [2]
  IC50: 4.2 µM
[3]
  IC50: 20 µM

## OC[C@H]1OC(n2c(SCc3ccccc3)nc3nc4cc(Cl)c(Cl)cc4cc32)[C@H](O)[C@@H]1O (stereo partly specified)
Human alphaherpesvirus 1
  IC50: > 100 µM
HFF [1]
  IC50: 20 µM
HFF [2]
  IC50: 4.2 µM
[3]
  IC50: 40 µM

## Nc1nc2c(ncn2COC(CO)CO)c(=O)[nH]1 [GANCICLOVIR]
HFF [1]
  IC50: > 100 µM
HFF [4]
  IC90: 1.6 µM
[3]
  IC50: > 100 µM

## OC[C@H]1OC(n2c(NC3CC3)nc3nc4cc(Cl)c(Cl)cc4cc32)[C@H](O)[C@@H]1O (stereo partly specified)
Human alphaherpesvirus 1
  IC50: > 100 µM
HFF [1]
  IC50: > 100 µM
HFF [2]
  IC50: > 100 µM
[3]
  IC50: > 100 µM

## OC[C@H]1OC(n2c(Cl)nc3cc4cc(Cl)c(Cl)cc4cc32)[C@H](O)[C@@H]1O (stereo partly specified)
Human alphaherpesvirus 1
  IC50: 26 µM
HFF [1]
  IC50: 3.2 µM
HFF [4]
  IC90: 2.3 µM
HFF [2]
  IC50: 2 µM
[3]
  IC50: 19 µM

## OC[C@H]1OC(n2c(Cl)nc3nc4cc(Cl)c(Cl)cc4cc32)[C@H](O)[C@@H]1O (stereo partly specified)
Human alphaherpesvirus 1
  IC50: 70 µM
HFF [1]
  IC50: 21 µM
HFF [4]
  IC90: 45 µM
HFF [2]
  IC50: 2 µM
[3]
  IC50: 11 µM

## OC[C@H]1OC(n2cnc3nc4cc(Cl)c(Cl)cc4nc32)[C@H](O)[C@@H]1O (stereo partly specified)
Human alphaherpesvirus 1
  IC50: > 100 µM
HFF [1]
  IC50: 45 µM
HFF [2]
  IC50: 32 µM
[3]
  IC50: > 100 µM

## OC[C@H]1O[C@@H](n2cnc3cc(Cl)c(Cl)cc32)[C@H](O)[C@@H]1O [DICHLORORIBOBENZIMIDAZOLE]
Human alphaherpesvirus 1
  IC50: 30 µM
HFF [4]
  IC90: 19 µM
HFF [2]
  IC50: 42 µM
[3]
  IC50: 36 µM

## OC[C@H]1OC(n2cnc3cc4cc(Cl)c(Cl)cc4nc32)[C@H](O)[C@@H]1O (stereo partly specified)
Human alphaherpesvirus 1
  IC50: > 100 µM
HFF [1]
  IC50: > 10 µM
HFF [2]
  IC50: > 10 µM
[3]
  IC50: > 100 µM

## OC[C@H]1OC(n2c(Cl)nc3cc4cc(Cl)c(Cl)cc4nc32)[C@H](O)[C@@H]1O (stereo partly specified)
Human alphaherpesvirus 1
  IC50: 90 µM
HFF [1]
  IC50: 18 µM
HFF [4]
  IC90: 9.2 µM
HFF [2]
  IC50: 18 µM
[3]
  IC50: 8 µM

## OC[C@H]1OC(n2c(NC3CC3)nc3nc4cc(Cl)c(Cl)cc4nc32)[C@H](O)[C@@H]1O (stereo partly specified)
Human alphaherpesvirus 1
  IC50: > 100 µM
HFF [1]
  IC50: > 100 µM
HFF [2]
  IC50: 32 µM
[3]
  IC50: 90 µM

## OC[C@H]1OC(n2c(NC3CC3)nc3cc4cc(Cl)c(Cl)cc4cc32)[C@H](O)[C@@H]1O (stereo partly specified)
Human alphaherpesvirus 1
  IC50: 80 µM
HFF [1]
  IC50: 32 µM
HFF [2]
  IC50: 32 µM
[3]
  IC50: 55 µM

## OC[C@H]1OC(n2c(NC3CC3)nc3cc4cc(Cl)c(Cl)cc4nc32)[C@H](O)[C@@H]1O (stereo partly specified)
Human alphaherpesvirus 1
  IC50: > 100 µM
HFF [1]
  IC50: > 100 µM
HFF [2]
  IC50: > 100 µM
[3]
  IC50: 100 µM

## OC[C@H]1OC(n2cnc3cc4cc(Cl)c(Cl)cc4cc32)[C@H](O)[C@@H]1O (stereo partly specified)
Human alphaherpesvirus 1
  IC50: > 100 µM
HFF [1]
  IC50: > 100 µM
HFF [4]
  IC90: 17 µM
HFF [2]
  IC50: > 100 µM
[3]
  IC50: > 100 µM
